Screens from PubChem.
p97 ATPase inh: inhibitors of human p97 ATPase, primary screen, biochemical; Transitional endoplasmic reticulum ATPase (Homo sapiens), P55072; inhibition, % at 8 µM; recombinant p97 ATPase, Kinase-Glo ATP luminescence, 3 h; AID 1481, 2009; 220,000 tested, 0.42% active; in the data active = inhibition above about 15%;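 also: 0% = DMSO vehicle and 100% = wells lacking enzyme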
Target sequence (P55072 whole entry, looked up): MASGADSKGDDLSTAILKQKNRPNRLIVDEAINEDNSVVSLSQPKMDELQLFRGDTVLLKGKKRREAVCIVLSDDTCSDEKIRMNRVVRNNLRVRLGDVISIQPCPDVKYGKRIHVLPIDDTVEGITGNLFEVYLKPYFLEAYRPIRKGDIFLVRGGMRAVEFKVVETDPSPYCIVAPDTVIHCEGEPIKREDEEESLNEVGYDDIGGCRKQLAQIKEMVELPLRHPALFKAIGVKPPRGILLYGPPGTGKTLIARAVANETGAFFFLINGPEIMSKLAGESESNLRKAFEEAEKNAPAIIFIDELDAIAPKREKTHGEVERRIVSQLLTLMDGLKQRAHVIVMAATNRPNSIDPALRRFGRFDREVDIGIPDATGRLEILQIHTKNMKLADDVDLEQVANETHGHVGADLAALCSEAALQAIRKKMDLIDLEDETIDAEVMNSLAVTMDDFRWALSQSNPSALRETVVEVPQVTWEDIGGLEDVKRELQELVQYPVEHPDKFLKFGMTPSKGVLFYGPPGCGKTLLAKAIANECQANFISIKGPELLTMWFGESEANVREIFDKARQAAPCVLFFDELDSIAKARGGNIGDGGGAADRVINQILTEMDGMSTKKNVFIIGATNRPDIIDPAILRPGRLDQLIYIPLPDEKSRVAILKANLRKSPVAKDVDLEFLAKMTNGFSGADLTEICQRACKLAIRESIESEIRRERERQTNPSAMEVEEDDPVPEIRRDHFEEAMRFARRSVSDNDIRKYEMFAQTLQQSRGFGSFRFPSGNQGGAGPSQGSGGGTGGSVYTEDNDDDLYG
DTT redox prof: compounds producing H2O2 with reducing agent – biochemical, NIH compound library profiling, artefact control for MLSCN library redox annotation, primary screen; DTT-dependent redox cycling H2O2, phenol red/HRP absorbance; 100% = 100 µM peroxide control, 0% = buffer; activation, % at 10 µM; 200,000 tested, 0.03% active;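 active = activation of at least 50% relative to the plate's high and low controls in the primary single-dose screen; inactive = activation below 50%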;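 also: compound incubated with DTT at 0.8 mM final as the reducing agent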
PKD1 kinase inh: inhibitors of human PKD1 kinase, biochemical, fluorescence polarization; 200,000 tested, 0.056% active; AID 797, 2007; PKD1 kinase fluorescence polarization assay; Serine/threonine-protein kinase D1 (Homo sapiens), Q15139; inhibition, % (test concentration not listed); in the data active = inhibition above about 50%
ROMK mod: ROMK potassium channel modulators, primary screen, cell-based, thallium flux, MLSMR library. AID 1918, 2009. 130,000 tested, 2% active. ATP-sensitive inward rectifier potassium channel 1 (Homo sapiens), P48048. Tet-inducible ROMK, thallium flux fluorescence; actives lie on both sides. B-score at 10 µM;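 active = signal ratio slope over the read window, or its plate-corrected B-score, at least 3 SD from the plate mean, either direction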;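 also: B-score of the F/F0 ratio slope over 7 to 12 s after thallium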
Mdm2 ligase inh: MDM2-luciferase reporter signal enhancers, primary screen, MDM2 E3 ligase inhibitor project, cell-based, luminescence, 1536-well. E3 ubiquitin-protein ligase Mdm2 (Homo sapiens), Q00987. cell-based MDM2 ubiquitination luciferase reporter, 2 h; 0 = plate control, 100 = twice control, blank-subtracted. signal enhancement, % at 5 µM. 210,000 tested, 0.11% active. AID 1230, 2008;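 active = signal enhancement of 30% or more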;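 also: luminescence tracks abundance of the self-degrading MDM2-luciferase fusion protein; higher signal means inhibition of MDM2 E3 ligase activity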
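Timing – 2 h compound exposure at 37 °C · Assay system – mammalian cells stably expressing self-ubiquitinating, self-degrading MDM2 E3–luciferase fusion · Amount – 2000 cells seeded into each well · Measure – % luminescence enhancement versus blank-corrected plate control mean · Measured by – SteadyLite luminescence, 15 min reagent step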
Cl transport mod: KCC2 cotransporter modulators, thallium flux, primary screen, cell-based, HEK293 KCC2, FluoZin-2 fluorescence, MLSMR | AID 1456, 2008 | KCC2 cells, thallium flux FluoZin-2 fluorescence | B-score of Tl+ flux slope (higher = more flux/activation; lower = inhibition) at 10 µM | 190,000 tested, 2.2% active | Solute carrier family 12 member 5 (Homo sapiens), Q9H2X9;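 active = thallium flux slope and its plate-corrected score both differing from the plate sample mean at a set confidence after two filtering rounds, in either direction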;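 also: slope of fluorescence scaled to starting intensity during 10 to 20 s after thallium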
KCC2 sec1: KCC2 modulators in sodium-free buffer, confirmation, cell-based, HEK293 KCC2, thallium flux, secondary assay | shares compounds with Cl transport mod | 3,700 tested, 15% active | FluoZin2 fluorescence; hits give high values | normalised thallium flux (F/F0 slope) at 10 µM;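 active = thallium flux slope above the same plate's solvent-only control mean plus 3 SD; inconclusive = the two replicate wells disagree; inactive = no significant difference from solvent-only control wells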
KCC2 bumet counter: thallium flux persisting under bumetanide in KCC2 cells, confirmation, counter-screen for KCC2 modulator project, cell-based, HEK293 KCC2, FluoZin2, secondary assay 3; shares compounds with Cl transport mod; HEK293-KCC2 + bumetanide/ouabain; hits give high values; normalized thallium flux at 10 µM; 3,700 tested, 49% active;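 active = thallium entry rate above the same plate's blocked-transporter control wells by more than 3 SD; inconclusive = the two repeat wells disagree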;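 also: raw slope of fluorescence over initial fluorescence between 10 and 20 s after thallium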
KCC2 secondary2: KCC2 modulators without ouabain present, confirmation, cell-based, HEK293 KCC2, thallium flux, FluoZin2, secondary assay 2 | shares compounds with Cl transport mod | normalized thallium flux at 10 µM | 3,700 tested, 23% active | thallium flux FluoZin2 fluorescence; actives lie on both sides; F/F0 rise rate, 10–20 s post-thallium;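 active = thallium flux slope more than 3 SD above or below the plate's solvent-only control mean, mostly below; inconclusive = the two repeat wells disagreed; inactive = no significant shift from solvent-only controls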;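 also: raw slope with 0.1% DMSO as baseline and bumetanide as block control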
HEK counter1: thallium flux modulation in parental HEK cells, confirmation, counter-screen for KCC2 modulator project, cell-based, counterscreen 1; shares compounds with Cl transport mod; HEK293 parental cells, thallium flux FluoZin2, ouabain; baseline-ratio fluorescence slope, 10–20 s after thallium; thallium flux rate (normalised fluorescence) at 10 µM; 3,700 tested, 46% active; AID 1716, 2009;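 active = thallium flux rate significantly above the same plate's solvent-only control wells, beyond their mean plus 3 SD; inconclusive = the two replicate wells gave conflicting results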
KCC2 retest ouab: KCC2 inhibitors and activators, ouabain retest, confirmation, HEK-KCC2 cells; shares compounds with Cl transport mod; 3,700 tested, 48% active; AID 1717, 2009; raw Tl+ flux slope (below DMSO = inhibition, above = activation) at 10 µM; HEK293-KCC2, thallium flux FluoZin2 fluorescence; bidirectional: low = inhibitor, high = activator;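 active = thallium flux slope beyond 3 SD from same-plate DMSO control mean in most replicates, usually higher, sometimes lower; inconclusive = repeat tests gave conflicting results; inactive = no significant difference from controls in most replicates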;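 also: slope of initial-normalized fluorescence between seconds 10 and 20 after thallium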
HEK293 Tl flux2: native HEK Tl+ uptake effects, second counter-screen – HEK cells, counterscreen 2, counter-screen for KCC2 modulator project, confirmation | AID 1718, 2009 | shares compounds with Cl transport mod | 3,700 tested, 33% active | HEK293 parental, thallium flux FluoZin-2 fluorescence slope | thallium flux slope at 10 µM;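 active = thallium flux slope above the same plate's solvent-control mean plus 3 SD in both duplicate wells; inconclusive = duplicate wells that disagreed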;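 also: run without ouabain in cells lacking the KCC2 cotransporter; slope of fluorescence scaled to its starting value between 10 and 20 s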
* hit, by the source's call; u = inconclusive; x = not tested or not shown. Compounds with a hit are over-represented: about 3.4% of the library has one in this group of screens.

SMILES | p97 ATPase inh | DTT redox prof | PKD1 kinase inh | ROMK mod | Mdm2 ligase inh | Cl transport mod | KCC2 sec1 | KCC2 bumet counter | KCC2 secondary2 | HEK counter1 | KCC2 retest ouab | HEK293 Tl flux2
CCN(CCCNC(=O)COc1cc(=O)n(CC)c2ccccc12)c1ccccc1 | -1 | 0 | -13 | 2 | -3 | 4.6* | 0.0058 | 0.0043 | u | 0.0063* | 0.017 | 0.01
COc1ccc(Cl)cc1C(=O)NNC(=S)NC(=O)c1cc(-c2ccccc2)nc2ccccc12 | -1 | 2 | -8 | x | -14 | 4.8* | 0.006 | 0.0087* | 0.034 | 0.012* | 0.022 | 0.012
Cc1cc(C)nc(Sc2nc(C)nc3c2oc2ccccc23)n1 | 0 | 0 | -5 | -0.15 | -13 | x | 0.018 | 0.0044 | 0.027 | 0.0074 | 0.016 | 0.01
Cc1nc(CNS(=O)(=O)c2cccc(F)c2)cs1 | -3 | 0 | -5 | 0.36 | x | 0.61 | x | x | x | x | x | x
O=C(CSc1ccccc1C(=O)NCc1ccccc1)NC12CC3CC(CC(C3)C1)C2 | -12 | 0 | 4 | x | -13 | -3.6* | u | u | 0.022* | 0.0072 | u | 0.011
Cc1cccc(-c2n[nH]c(=S)n2/N=C/c2ccc(C)s2)c1 | -4 | 0 | 6 | 2 | -21 | 13* | 0.011 | 0.031* | 0.033 | 0.016* | 0.028 | 0.012*
Oc1ccc(NC(=S)Nc2ccccc2)cc1 | 4 | 0 | -10 | x | -3 | 0.76 | x | x | x | x | x | x
CCC(=Nc1ccc(Cc2ccncc2)cc1)c1c(O)n(C)c(=O)n(C)c1=O | 7 | 2 | -6 | -0.74 | 2 | -3.2* | 0.0078 | u | 0.024* | 0.0079 | u | 0.012
CCN(c1cccc(C)c1)S(=O)(=O)c1cccc2nsnc12 | 1 | -2 | -9 | 0 | 3 | 3.9* | 0.0058 | u | 0.027* | 0.0059* | 0.015* | 0.009*
COc1ccccc1N1CCN(CC(=O)c2c[nH]c3ccccc23)CC1 | 9 | x | x | x | -10 | -0.34 | x | x | x | x | x | x
CC1CCC2(CC1)C(Nc1cccc(Cl)c1)=NC(=S)N2CC#N (stereo not given) | 3 | 0 | 3 | -0.36 | x | 19* | 0.0097* | 0.05* | 0.055* | 0.052* | 0.045* | 0.041*
O=C(Nc1ccc(Cl)cc1)N1CCC(CO)(Cc2ccccc2)CC1 | 5 | -1 | 2 | -2.2 | -3 | -3.2* | 0.0092 | u | 0.034 | 0.0081 | u | 0.011
CCOC(=O)CS(=O)(=O)CC(=O)Nc1ccc([N+](=O)[O-])cc1OC | 4 | 0 | -6 | -0.67 | 6 | -0.77 | x | x | x | x | x | x
CCOP(=O)(c1ccccc1)c1nc(-c2ccc(F)cc2)oc1N1CCCCC1 (stereo not given) | -5 | -1 | 9 | 0.54 | 1 | -2.9* | 0.01 | 0.005 | 0.034 | u | u | 0.01
Cc1cc(-c2nnc(SCC(=O)NC3CCCC3)o2)no1 | 3 | 2 | -2 | 0.082 | x | 7.1* | 0.0071 | 0.0047 | 0.029 | 0.0072 | 0.018 | 0.01
CCc1ccc(OCc2nnc(SCC(=O)Nc3cccc(C(=O)N4CCOCC4)c3)o2)cc1 | 3 | 0 | -7 | -0.073 | 1 | -3.4* | 0.0057 | 0.0046 | 0.029 | 0.0072 | 0.017 | 0.01
CCOc1ncccc1C(=O)N1CCN(Cc2ccc3c(c2)OCO3)CC1 | 0 | -1 | 3 | x | 1 | 4.8* | 0.016 | 0.0042 | 0.028 | 0.0077 | 0.018 | 0.0093
O=C(CSc1nccc(=O)[nH]1)Nc1ccccc1Sc1ccccc1 | 5 | -1 | -2 | -0.7 | -24 | x | x | x | x | x | x | x
COc1ccc(/C=C/C(=O)NC(=S)N2CCSCC2)cc1 | -8 | 0 | 4 | -0.027 | -12 | 8.7* | 0.018 | 0.034* | 0.035 | 0.016* | 0.025* | 0.017*
CC(=O)Nc1ccc(NC(=O)c2ccccc2S(=O)(=O)c2ccccc2[N+](=O)[O-])cc1 | -3 | -1 | 2 | -0.31 | -16 | -1.1 | x | x | x | x | x | x
CCOC(=O)c1ccc(NC(=O)CSc2nnc(C3CC3)n2C)cc1 | 0 | 0 | -10 | x | -5 | x | x | x | x | x | x | x
CC(C)OCCCn1c(=S)[nH]c2ncccc2c1=O | 4 | -1 | -10 | x | -2 | 13* | 0.017* | 0.034* | 0.031 | 0.016* | 0.03* | 0.012*
CCc1ccccc1NC(=O)c1cccc(N2C(=O)C3C4CCC(C4)C3C2=O)c1 (stereo not given) | 4 | 0 | -7 | 0.72 | 0 | 0.83 | x | x | x | x | x | x
CCn1c(SCC(=O)N2CCN(c3ccccc3)CC2)nc2c(c1=O)SC(C)C2 (stereo not given) | 3 | 0 | -15 | x | -14 | -3.1* | 0.0049 | 0.0041 | u | 0.0051* | 0.014* | 0.0084*
CN(C)c1nc(NC(C)(C)C)nc(NC(C)(C)C)n1 | 4 | 0 | 0 | -0.29 | -25 | 0.52 | x | x | x | x | x | x
